Structures are written as SMILES. pKi: −log10 of the molar value.

By pKi is commonly meant the negative decadic logarithm of the Ki, by convention in mol/L.

Assay [1] concerns the target T1, Melatonin receptor type 1B (Homo sapiens) (UniProt P49286).
T1 sequence (whole entry): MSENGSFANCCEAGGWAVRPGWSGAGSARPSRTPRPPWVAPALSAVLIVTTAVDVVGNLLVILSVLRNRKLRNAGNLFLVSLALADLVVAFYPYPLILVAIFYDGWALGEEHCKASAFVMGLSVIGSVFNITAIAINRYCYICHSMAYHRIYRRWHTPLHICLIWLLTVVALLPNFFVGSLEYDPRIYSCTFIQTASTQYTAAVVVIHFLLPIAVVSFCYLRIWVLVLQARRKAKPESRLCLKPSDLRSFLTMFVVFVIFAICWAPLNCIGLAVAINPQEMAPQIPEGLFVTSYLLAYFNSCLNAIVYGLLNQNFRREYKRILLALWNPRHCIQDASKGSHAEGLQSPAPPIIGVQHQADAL
Description: Intrinsic activity at human MT2 receptor expressed in NIH3T3 cells assessed as stimulation of [35S]GTP-gamma-S binding relative to MLT. It counts as functional, cell-based.

Assay [2] has as its target T2, Melatonin receptor type 1A (Homo sapiens, UniProt P48039). Kind of assay: Intrinsic activity at human MT1 receptor expressed in NIH3T3 cells assessed as stimulation of [35S]GTPgammaS binding relative to MLT. It counts as functional, cell-based.
Assay [3] deals with T2, Melatonin receptor type 1A. Description: Activity at human MT1 receptor expressed in NIH3T3 cells assessed as inhibition of MLT-stimulated [35S]GTP-gamma-S binding. The format is functional, cell-based. To be noted: filed as partial agonist. (Binding of GTPγS marks nucleotide exchange on a G protein.)
Assay [4] addresses T3, Melatonin receptor type 1B (Homo sapiens, UniProt P49286).
T3 sequence (P49286 whole entry): T1 sequence (whole entry)
Description: Displacement of 2-[125I]iodomelatonin from human MT2 receptor expressed in NIH3T3 cells. It counts as cell-based.

Assay [5] deals with T1, Melatonin receptor type 1B (Homo sapiens). Kind of assay: (§1) Activity at human MT2 receptor expressed in NIH3T3 cells assessed as inhibition of MLT-stimulated [35S]GTPgammaS binding. It counts as functional, cell-based. The method in brief: (§2)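 Antagonism was measured in [35S]GTPγS binding on human MT2 NIH3T3 membranes (30 min, 30 °C; GDP 50 µM, NaCl 100 mM, MgCl2 3 mM). MLT concentration-response curves were run alone and with antagonist at 1, 10, 100 and 1000 nM.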

Assay [6] concerns the target T2, Melatonin receptor type 1A. Description: Displacement of 2-[125I]iodomelatonin from human MT1 receptor expressed in NIH3T3 cells. It counts as cell-based.
Assay [7] deals with Melatonin receptor (Homo sapiens) (UniProt P48039+P49286). Description: Selectivity for human MT2 receptor over MT1 receptor. The format is protein assay. The gist of the method:
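Incubation was 90 min at 37 °C in 50 mM Tris/HCl, pH 7.4, with nonspecific binding defined by 10 µM MLT. Ki came from IC50 via Cheng-Prusoff, mean of at least three runs in duplicate. The ratio compares MT1 and MT2 Ki.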

Assay [8] has as its target T3, Melatonin receptor type 1B. The description is as §1. It counts as functional, cell-based. Conditions: read-out: pA2 (converted). The gist of the method:
as §2

T2 sequence (P48039 whole entry): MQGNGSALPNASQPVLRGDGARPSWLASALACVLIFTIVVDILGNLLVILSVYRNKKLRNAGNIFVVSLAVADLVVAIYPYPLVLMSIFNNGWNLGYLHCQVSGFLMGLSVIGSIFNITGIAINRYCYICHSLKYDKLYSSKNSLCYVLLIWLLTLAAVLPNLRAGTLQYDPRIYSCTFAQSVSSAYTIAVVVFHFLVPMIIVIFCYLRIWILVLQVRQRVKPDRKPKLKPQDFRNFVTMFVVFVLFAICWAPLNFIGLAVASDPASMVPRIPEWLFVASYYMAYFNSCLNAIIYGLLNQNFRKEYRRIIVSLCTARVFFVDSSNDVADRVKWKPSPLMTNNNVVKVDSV
Chain of Melatonin receptor (Homo sapiens) (P48039 whole entry, looked up, one chain of several): as the sequence (P48039 whole entry) above

Consider `COc1cccc(C(=CCNC(C)=O)c2cccc(OC)c2)c1`, for which the Intrinsic activity was 0.34 in assay [1] and 0.2 in assay [2]. Also, the Activity result in assay [3] and in assay [5] (filed as partial agonist) was “Partial agonist” in each case. In addition, the negative logarithm of the Ki (pKi) in assay [4] is 9.56; in assay [6] it was 7.23. For the same compound, the Selectivity ratio in assay [7] came out at 214.
Regarding `CC(=O)NC/C(=C\c1ccccc1)c1ccccc1`, the Intrinsic activity came to 0.18 in assay [1] and 0.11 in assay [2]. In addition, the values for the pKi in assay [4] and in assay [6] were 6.83 and 5.92, respectively.
With `COc1cccc(/C(=C\CNC(C)=O)c2ccccc2)c1`, the Intrinsic activity was 0.3 in assay [1] and 0.45 in assay [2]. The values for the negative logarithm of the Ki (pKi) in assay [4] and in assay [6] were 8.60 and 6.64, respectively.
With `CCC(=O)NCCc1cccc(Cc2ccccc2)c1`, the results for the Intrinsic activity in assay [1] and in assay [2] were 0.48 and 0.24, respectively. Besides, the pKi in assay [4] is 6.18; in assay [6], 6.41.
Take `CC(=O)NCCC(c1ccccc1)c1ccccc1`: the Intrinsic activity was -0.23 in assay [1] and -0.19 in assay [2]. For the same compound, the figures for the negative-log Ki (pKi) in assay [4] and in assay [6] were 6.85 and 5.38, respectively.
For `CC(=O)NCC(Cc1ccccc1)c1ccccc1` (configuration not stated), in that order: -0.43, -0.3, 6.38 and 6.15.
Turning to `COc1cccc(/C(=C\CNC(=O)C2CCC2)c2ccccc2)c1`, the results for the Intrinsic activity in assay [1] and in assay [2] were -0.02 and -0.04, respectively. Further, the negative logarithm of the Ki (pKi) is 8.81 in assay [4] and 6.59 in assay [6].
On to `COc1cccc(C(CCNC(C)=O)c2ccccc2)c1` (racemic), for which the values for the Intrinsic activity in assay [1] and in assay [2] were 0.04 and 0.24, respectively. The pKi is 8.27 in assay [4] and 5.66 in assay [6]. In addition, the Selectivity ratio in assay [7] came to 407.
Regarding `COc1cccc(/C(=C/CNC(=O)C2CCC2)c2ccccc2)c1`, the Intrinsic activity is 0.13 in assay [1] and 0.29 in assay [2]. Besides, the negative-log Ki (pKi) is 9.28 in assay [4] and 7.03 in assay [6]. The Kb in assay [8] is 0.389 nM. Moreover, the Activity result in assay [5] (filed as antagonist) is “Antagonist”. In assay [7], the Selectivity ratio turned out to be 178.
For `COc1ccc(Cc2ccccc2)c(CCNC(C)=O)c1`, the Intrinsic activity in assay [1] was determined as 0.06; in assay [2] it was 0.24. Moreover, the values for the pKi in assay [4] and in assay [6] were 8.22 and 7.16, respectively.
`CCC(=O)NCC(Cc1ccccc1)c1cccc(OC)c1` (configuration not stated): the Intrinsic activity is -0.25 in assay [1] and -0.13 in assay [2]. Further, the values for the pKi in assay [4] and in assay [6] were 6.72 and 6.28, respectively.
Turning to `CCCC(=O)NCCC(c1ccccc1)c1cccc(OC)c1` (racemic), the Intrinsic activity amounted to 0.27 in assay [1] and 0.21 in assay [2]. Further, the pKi in assay [4] was 8.58; in assay [6], 6.26. Besides, the Selectivity ratio in assay [7] was found to be 209.
As to `O=C(NCC=C(c1ccccc1)c1ccccc1)C1CCC1`, the figures for the Intrinsic activity in assay [1] and in assay [2] were -0.2 and -0.18, respectively. Besides, the figures for the pKi in assay [4] and in assay [6] were 7.88 and 6.04, respectively.
For `COc1cccc(/C(=C/CNC(C)=O)c2ccccc2)c1`, the values for the Intrinsic activity in assay [1] and in assay [2] were 0.38 and 0.54, respectively. Also, the Activity result in assay [3] and in assay [5] (filed as partial agonist) was “Partial agonist” in each case. In addition, the values for the negative-log Ki (pKi) in assay [4] and in assay [6] were 9.66 and 8.57, respectively.
`CC(=O)NCC=C(c1ccccc1)c1ccccc1`: the Intrinsic activity in assay [1] was 0.19; in assay [2], -0.03. For the same compound, the pKi is 7.94 in assay [4] and 6.29 in assay [6].
Regarding `COc1cccc(C(CNC(C)=O)Cc2ccccc2)c1` (configuration not stated), the Intrinsic activity was -0.18 in assay [1] and -0.23 in assay [2]. For the same compound, the pKi in assay [4] was 6.69; in assay [6], 6.16.
Consider `CC(=O)NC/C(=C/c1ccccc1)c1ccccc1`, for which the Intrinsic activity in assay [1] is -0.15; in assay [2], -0.23. In addition, the figures for the pKi in assay [4] and in assay [6] were 6.28 and 5.44, respectively.
`CCC(=O)NCCC(c1ccccc1)c1cccc(OC)c1` (racemic): the Intrinsic activity in assay [1] is 0.28; in assay [2] it was 0.31. The results for the negative-log Ki (pKi) in assay [4] and in assay [6] were 8.30 and 6.44, respectively.
